The species named for one experiment is Homo sapiens. Description: Selectivity factor, ratio of IC50 for human placental 17beta-HSD1 cytosolic fraction to IC50 for placental 17beta-HSD2 microsomal fraction. The method, boiled down:
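Selectivity factor calculated as IC50(h17β-HSD1)/IC50(h17β-HSD2), both IC50 values taken from the placental cytosolic and microsomal radiolabel HPLC assays.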

Experiment [1] addresses T1, Estradiol 17-beta-dehydrogenase 2 (Mus musculus) (UniProt P51658).
T1 sequence (whole entry): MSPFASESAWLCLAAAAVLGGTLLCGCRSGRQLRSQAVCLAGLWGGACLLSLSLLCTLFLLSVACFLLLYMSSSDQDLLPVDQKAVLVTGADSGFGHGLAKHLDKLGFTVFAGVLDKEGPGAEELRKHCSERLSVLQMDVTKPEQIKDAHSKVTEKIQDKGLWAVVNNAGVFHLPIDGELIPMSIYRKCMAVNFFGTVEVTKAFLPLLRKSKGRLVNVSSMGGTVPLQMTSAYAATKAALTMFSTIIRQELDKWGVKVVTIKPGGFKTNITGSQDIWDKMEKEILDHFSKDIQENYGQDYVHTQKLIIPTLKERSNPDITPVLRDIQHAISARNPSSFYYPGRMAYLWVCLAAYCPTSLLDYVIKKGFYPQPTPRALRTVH
Description: Inhibition of mouse liver 17beta-HSD2 microsomal fraction using tritiated estradiol as substrate assessed as formation of estrone at 1 uM by HPLC analysis relative to control. The method, boiled down:
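Mouse liver microsomes were used, following the same procedure as the human type 2 assay: tritiated E2 at 500 nM with NAD⁺, and E1 formation quantified after HPLC separation.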

The target of experiment [2] is T2, Estrogen receptor (Homo sapiens) (UniProt P03372).
T2 sequence (whole entry): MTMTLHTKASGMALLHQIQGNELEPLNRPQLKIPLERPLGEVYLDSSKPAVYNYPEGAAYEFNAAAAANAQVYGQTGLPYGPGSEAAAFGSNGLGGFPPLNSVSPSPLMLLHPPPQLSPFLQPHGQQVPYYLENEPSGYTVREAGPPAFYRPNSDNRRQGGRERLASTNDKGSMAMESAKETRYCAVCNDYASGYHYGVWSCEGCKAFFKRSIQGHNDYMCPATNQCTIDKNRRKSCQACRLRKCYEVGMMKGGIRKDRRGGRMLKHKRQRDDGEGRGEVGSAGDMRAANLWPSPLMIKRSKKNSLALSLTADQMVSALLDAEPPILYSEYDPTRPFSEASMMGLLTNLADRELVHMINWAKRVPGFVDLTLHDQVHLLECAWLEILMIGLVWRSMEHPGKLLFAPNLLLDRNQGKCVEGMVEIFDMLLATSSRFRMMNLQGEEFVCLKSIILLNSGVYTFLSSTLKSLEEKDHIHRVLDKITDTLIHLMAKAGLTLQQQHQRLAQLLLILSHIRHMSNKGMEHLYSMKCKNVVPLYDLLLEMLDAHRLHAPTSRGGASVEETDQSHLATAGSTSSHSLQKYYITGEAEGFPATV
Description: Displacement of [3H]-estradiol from recombinant human estrogen receptor-alpha by liquid scintillation counting analysis relative to estradiol. The method, boiled down: (§1)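 Competitive binding with [³H]-E2; compounds in DMSO at 5% final. Non-specific binding was set with unlabeled E2 at 100-fold the tracer: 300 nM for ERα, 1000 nM for ERβ. Bound complexes were captured on hydroxyapatite and counted by liquid scintillation. Concentrations displacing 50% were read from sigmoidal curves, with E2 run in each experiment. RBA[%] = IC50(E2)/IC50(compound) × 100.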

Experiment [3] addresses Estrogen receptor beta (Homo sapiens) (UniProt Q92731). Description: Displacement of [3H]-estradiol from recombinant human estrogen receptor-beta by liquid scintillation counting analysis relative to estradiol. In outline:
as §1
A general note: Displacement assays read how much labelled ligand stays bound in the presence of the test substance.

The target of experiment [4] is T3, 17-beta-hydroxysteroid dehydrogenase type 1 (Homo sapiens) (UniProt P14061).
T3 sequence (whole entry): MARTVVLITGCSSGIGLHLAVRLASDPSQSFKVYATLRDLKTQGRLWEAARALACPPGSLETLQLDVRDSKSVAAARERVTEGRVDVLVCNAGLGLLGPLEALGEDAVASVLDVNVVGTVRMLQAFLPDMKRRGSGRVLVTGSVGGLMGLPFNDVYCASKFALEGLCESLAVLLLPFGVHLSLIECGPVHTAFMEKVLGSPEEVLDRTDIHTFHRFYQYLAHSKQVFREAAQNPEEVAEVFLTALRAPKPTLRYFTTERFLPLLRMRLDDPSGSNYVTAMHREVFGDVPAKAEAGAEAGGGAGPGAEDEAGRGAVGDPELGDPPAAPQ
The experiment is described as follows: Inhibition of human placental 17beta-HSD1 cytosolic fraction using tritiated estrone as substrate assessed as formation of estradiol at 1 uM by HPLC analysis relative to control. In outline:
(§2)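 Cytosolic fraction from placenta served as the enzyme source, incubated with tritiated E1 (500 nM final), NADH cofactor and test compound. E1 and E2 were separated by HPLC and the labeled species quantified. Mean of three determinations.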

The target of experiment [5] is T4, 17-beta-hydroxysteroid dehydrogenase type 1 (Homo sapiens, UniProt P14061).
T4 sequence (P14061 whole entry): T3 sequence (whole entry)
The experiment is described as follows: Inhibition of human placental 17beta-HSD1 cytosolic fraction using tritiated estrone as substrate assessed as formation of estradiol by HPLC analysis. The method, boiled down:
as §2

In experiment [6] the target is T5, 17-beta-hydroxysteroid dehydrogenase type 2 (Homo sapiens) (UniProt P37059).
T5 sequence (whole entry): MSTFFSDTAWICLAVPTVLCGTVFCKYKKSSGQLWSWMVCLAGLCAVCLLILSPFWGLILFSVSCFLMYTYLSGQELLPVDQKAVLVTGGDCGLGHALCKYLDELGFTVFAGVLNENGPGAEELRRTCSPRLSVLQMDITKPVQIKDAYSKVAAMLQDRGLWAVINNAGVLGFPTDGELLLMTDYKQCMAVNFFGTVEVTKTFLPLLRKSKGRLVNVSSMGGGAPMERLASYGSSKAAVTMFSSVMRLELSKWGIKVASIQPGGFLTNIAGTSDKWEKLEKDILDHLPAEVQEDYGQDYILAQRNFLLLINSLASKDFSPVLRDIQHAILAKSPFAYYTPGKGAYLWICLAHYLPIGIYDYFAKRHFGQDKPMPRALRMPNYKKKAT
The experiment is described as follows: Inhibition of human placental 17beta-HSD2 microsomal fraction using tritiated estradiol as substrate assessed as formation of estrone at 1 uM by HPLC analysis relative to control. In outline:
(§3)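 Placental microsomes were incubated with tritiated E2 (500 nM final) plus NAD⁺ cofactor and test compound. Labeled E2 and E1 were separated by HPLC and quantified. Mean of three determinations, standard deviation below 20%.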

The target in experiment [7] is T6, 17-beta-hydroxysteroid dehydrogenase type 2 (Homo sapiens, UniProt P37059).
T6 sequence (P37059 whole entry): T5 sequence (whole entry)
The experiment is described as follows: Inhibition of human placental 17beta-HSD2 microsomal fraction using tritiated estradiol as substrate assessed as formation of estrone by HPLC analysis. In outline: as §3

The record followed here is ChEMBL document CHEMBL3286341, “Novel, potent and selective 17β-hydroxysteroid dehydrogenase type 2 inhibitors as potential therapeutics for osteoporosis with dual human and mouse activities” (Eur J Med Chem, 2014).

SMILES strings stand for the structures. Activity calls are given as the source filed them. No cut-off for these calls is given here.

Chain of Estrogen receptor beta (Homo sapiens) (Q92731 whole entry): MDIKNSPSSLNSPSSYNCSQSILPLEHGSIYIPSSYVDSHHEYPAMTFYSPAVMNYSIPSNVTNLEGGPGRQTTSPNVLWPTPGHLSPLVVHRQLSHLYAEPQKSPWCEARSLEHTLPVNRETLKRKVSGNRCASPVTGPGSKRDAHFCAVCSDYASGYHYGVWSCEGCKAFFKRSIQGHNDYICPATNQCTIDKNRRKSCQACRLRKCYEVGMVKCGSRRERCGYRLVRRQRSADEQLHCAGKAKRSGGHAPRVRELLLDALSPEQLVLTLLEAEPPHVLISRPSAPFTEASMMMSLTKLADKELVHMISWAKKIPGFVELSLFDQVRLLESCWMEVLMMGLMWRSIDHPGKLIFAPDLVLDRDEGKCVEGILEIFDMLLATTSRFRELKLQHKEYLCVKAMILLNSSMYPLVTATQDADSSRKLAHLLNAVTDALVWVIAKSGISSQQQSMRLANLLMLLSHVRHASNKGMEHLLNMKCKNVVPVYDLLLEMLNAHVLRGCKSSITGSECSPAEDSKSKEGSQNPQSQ

For the molecule `Cc1cc(-c2cccc(O)c2)sc1-c1cccc(O)c1`, the Ratio IC50 in the experiment filed under Homo sapiens was 2. The inhibition result in experiment [1] is “inactive”.

For the molecule `COc1cccc(-c2csc(C(=O)N(C)c3cccc(OC)c3)c2)c1`, the RBA in experiment [2] and in experiment [3] was below 0.1% throughout.

For `COc1cccc(-c2ccc(C(=O)N(C)Cc3cccc(O)c3)s2)c1F`, in experiment [4], the inhibition entry was “inactive”. Also, in the experiment filed under Homo sapiens, the Ratio IC50 worked out at 73.

In the case of `COc1cccc(CN(C)C(=O)c2ccc(-c3cccc(OC)c3)s2)c1`, in experiment [4], the inhibition result was “inactive”. Further, the IC50 in experiment [5] is above 10 µM. Further, the Ratio IC50 in the experiment filed under Homo sapiens was above 250. In experiment [1], the inhibition was 26%.

`COc1cccc(CC(=O)c2ccc(-c3cccc(OC)c3)s2)c1`: the inhibition in experiment [6] came out at 17%; in experiment [1], 12%. Further, in experiment [4], the inhibition result is “inactive”.

With `O=C(Cc1cccc(O)c1)c1ccc(-c2cccc(O)c2)s1`, the inhibition in experiment [6] amounted to 37%; in experiment [4], 43%. Further, the inhibition entry in experiment [1] is “inactive”.

Turning to `CN(C(=O)c1cc(-c2cccc(O)c2)sc1-c1cccc(O)c1)c1cccc(O)c1`, the inhibition in experiment [6] was found to be 74%; in experiment [4], 29%; in experiment [1] it was 42%. The IC50 in experiment [7] turned out to be 0.362 µM; in experiment [5], 2.49 µM. In addition, in the experiment filed under Homo sapiens, the Ratio IC50 is 7.

Take `CC(C)(C(=O)c1ccc(-c2cccc(O)c2)s1)c1cccc(O)c1`: the inhibition in experiment [6] is 73%; in experiment [4], 54%; in experiment [1], 42%. Further, the values for the IC50 in experiment [7] and in experiment [5] were 0.357 µM and 0.336 µM, respectively. For the same molecule, the Ratio IC50 in the experiment listed under Homo sapiens was found to be 1.

With `Oc1cccc(-c2cc(-c3cccc(O)c3)c(-c3cccc(O)c3)s2)c1`, the Ratio IC50 in the experiment filed under Homo sapiens is 2. Moreover, the RBA in experiment [2] and in experiment [3] was below 0.1% each time. Moreover, the inhibition result in experiment [1] was “inactive”.

Consider `CN(Cc1cccc(O)c1)C(=O)c1ccc(-c2cccc(O)c2)s1`, for which the Ratio IC50 in the experiment filed under Homo sapiens worked out at 14. Besides, in experiment [1], the inhibition was found to be 16%.

As a reminder, the inhibition is the change of the read-out against control, counted positive when it falls. As usually defined, the IC50 is the concentration that gives 50% inhibition.
